Active and inactive are the calls of the source. No cut-off for these calls is given here.
Experiments:
Mus musculus [1] = assay: Effective dose required to prevent reserpine ptosis in mice, administered intraperitoneally.; format: functional, organism-based
In short: (§1)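 Male Swiss-Webster or Harlan ICR mice, five per dose. Drug in saline given po or ip per line. Reserpine 2.5 mg/kg ip 30 min later. Complete absence of ptosis at 45 min after reserpine scored as positive. ED50 by Litchfield-Wilcoxon or Horn method, with 95% confidence intervals.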

Mus musculus [2] = assay: Effective dose required to prevent reserpine ptosis in mice, administered orally; format: functional; settings: po; in short: as §1
Mus musculus [3] = assay: Effective dose required to prevent reserpine ptosis in mice, administered intraperitoneally; NA=Not active at 100 mg/kg; format: functional, organism-based; set-up: dose 100 mg/kg; in short: as §1
Mus musculus [4] = assay: Effective dose against yohimbine hydrochloride induced lethality in mice, administered intraperitoneally; format: functional; settings: ip
In short: (§2)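 Male Swiss-Webster or Swiss ND/4 mice, 20-24 g, randomized into groups of 10 and housed five per cage. Test drug in saline given ip, with a saline control group. Yohimbine hydrochloride 20 mg/kg sc was given 30 min later, and mice were then reaggregated.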

Mus musculus [5] = assay: Effective dose required to prevent reserpine ptosis in mice, administered orally(po); format: functional; in short: as §1
Mus musculus [6] = assay: Effective dose required to prevent reserpine ptosis in mice administered orally; format: functional; settings: po; in short: as §1
Mus musculus [7] = assay: Effective dose required to prevent reserpine ptosis in mice administered intraperitoneally; NA=Not active; format: functional, organism-based; in short: as §1
Mus musculus [8] = assay: Effective dose required to prevent reserpine ptosis in mice, administered po; NA=Not active; format: functional, organism-based; in short: as §1
Mus musculus [9] = assay: Effective dose required to prevent reserpine ptosis in mice, administered orally(po); NA=Not active at 100 mg/kg; format: functional, organism-based; set-up: dose 100 mg/kg; in short: as §1
Mus musculus [10] = assay: Effective dose required to prevent reserpine ptosis in mice, administered intraperitoneally; format: functional; settings: ip; in short: as §1
Mus musculus [11] = assay: Effective dose required to potentiate yohimbine hydrochloride induced lethality in mice, administered intraperitoneally; NA=Not active; format: functional, organism-based
In short: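 Male Swiss-Webster or Swiss ND/4 mice, 20-24 g, randomized into groups of 10 and aggregated five per cage. Test drug in saline given ip, with a saline control group. Yohimbine HCl (20 mg/kg, sc) injected 30 min later, then mice reaggregated.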

Mus musculus [12] = assay: Effective dose required to potentiate yohimbine hydrochloride induced lethality in mice, administered intraperitoneally; format: functional; settings: ip; in short: as §2
Mus musculus [13] = assay: Effective dose required to prevent reserpine ptosis in mice, administered intraperitoneally; NA=Not active at 46 mg/Kg; format: functional, organism-based; in short: as §1
Mus musculus [14] = assay: Effective dose required to prevent reserpine ptosis in mice, administered (po)orally; format: functional; in short: as §1
Mus musculus [15] = assay: Effective dose required to prevent reserpine ptosis in mice, administered orally (po); format: functional; in short: as §1
[16] = Therapeutic index administered perorally in mouse; format: organism-based; settings: in vivo, po, read-out: Therapeutic index
In short: (§3)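 Index from mouse LD50 over reserpine-ptosis ED50 by the same route. […] Deaths recorded at 1 and 24 h; Litchfield-Wilcoxon calculation.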

[17] = Lethal dose in mouse i.p.; format: toxicity, organism-based; settings: in vivo, ip
In short: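 Male Swiss-Webster albino mice, 20-24 g, in groups of five. Each group received one dose ip in saline (prepared 30 min before injection) at 10 mL/kg. Mice were held singly for about 5 h, then housed together with food and water. Deaths were counted at 1 and 24 h. LD50 by Litchfield-Wilcoxon.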

[18] = Therapeutic index administered intraperitoneally in mouse; format: organism-based; settings: in vivo, ip, read-out: Therapeutic index; in short: as §3
[19] = Lethal dose in mouse p.o.; format: toxicity, organism-based; settings: in vivo, po
Mus musculus [20] = assay: Electrical shock aggression was evaluated in mice, administered intraperitoneally; format: functional; settings: ip
In short: (§4)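 Pairs of mice placed under an inverted 1000 cm3 beaker and shocked through the floor grid (3 mA, 3 Hz) for 2 min. Drug given ip 30 min before testing; scored all-or-none against a saline group. Fighting counted as inhibited when mean attacks fell 1.5 SD below the vehicle mean.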

Mus musculus [21] = assay: Effective dose required to prevent reserpine ptosis in mice, administered orally; NA=Not active at 100 mg/kg; format: functional, organism-based; set-up: dose 100 mg/kg; in short: as §1
Mus musculus [22] = assay: Electrical shock aggression was evaluated in mice, administered intraperitoneally; NA means no aggression blockade at 46.4 mg/kg; format: functional, organism-based; set-up: dose 46.4 mg/kg; in short: as §4

CC/N=C(/Cc1cccc(C)c1)NCC
ED50 (Mus musculus [1]): inactive

CC/N=C(/Cc1ccc2ccccc2c1Cl)NCC.Cl
ED50 (Mus musculus [2]): 41 mg/kg
ED50 (Mus musculus [3]): inactive
ED50 (Mus musculus [4]): 41 mg/kg

Cl.N=C(Cc1ccc2ccccc2c1Cl)N1CCC(O)(c2ccc(Cl)cc2)CC1
ED50 (Mus musculus [5]): 10.8 mg/kg

Cl.N=C(Cc1ccc2ccccc2c1)N1CCCCCC1
ED50 (Mus musculus [6]): 11 mg/kg

CCC/N=C(/COc1ccccc1)NCCC
ED50 (Mus musculus [7]): inactive

Cl.N=C(Cc1ccc2ccccc2c1Cl)N1CCN(c2ccccc2)CC1
ED50 (Mus musculus [5]): 16.2 mg/kg

C/N=C(/Cc1cc2ccccc2cc1C)NC
ED50 (Mus musculus [1]): inactive
ED50 (Mus musculus [8]): inactive

N=C(Cc1ccc2ccccc2c1Cl)N1CCN(C(c2ccccc2)c2ccccc2)CC1
ED50 (Mus musculus [9]): inactive

CC/N=C(/Cc1c(Cl)cccc1Cl)NCC
ED50 (Mus musculus [1]): inactive

CCC(=O)C1(c2ccccc2)CCN(C(=N)Cc2ccc3ccccc3c2)CC1
ED50 (Mus musculus [9]): inactive

C/N=C(/Cc1ccc2cc(OC)ccc2c1)NC.Cl
ED50 (Mus musculus [2]): 23.7 mg/kg
ED50 (Mus musculus [10]): 19 mg/kg
ED50 (Mus musculus [11]): inactive

CC/N=C(/Cc1ccc(Br)cc1)NCC.Cl
ED50 (Mus musculus [10]): 2.8 mg/kg
ED50 (Mus musculus [12]): 2.7 mg/kg

CC/N=C(/Cc1cc(Cl)c(Cl)cc1Cl)NCC
ED50 (Mus musculus [13]): inactive

Cl.N=C(Cc1ccc2ccccc2c1)N1CCCC1
ED50 (Mus musculus [14]): 11 mg/kg

C/N=C(/Cc1ccc2cc(C)ccc2c1)NC.Cl
ED50 (Mus musculus [2]): 31.6 mg/kg
ED50 (Mus musculus [10]): 19.6 mg/kg
ED50 (Mus musculus [11]): inactive

C/N=C(\NC)c1ccccc1.Cl
ED50 (Mus musculus [10]): 0.8 mg/kg
ED50 (Mus musculus [12]): 4 mg/kg

C/N=C(/Cc1ccc(-c2ccccc2)cc1)NC
ED50 (Mus musculus [1]): inactive

COc1ccc2cc(CC(=N)N3CCCC3)ccc2c1
ED50 (Mus musculus [9]): inactive

C/N=C(\NC)c1ccc(Cl)cc1.Cl
ED50 (Mus musculus [15]): 6.2 mg/kg
ED50 (Mus musculus [10]): 6.8 mg/kg
selectivity ratio [16]: 32
LD50 [17]: 108 mg/kg
selectivity ratio [18]: 16
LD50 [19]: 200 mg/kg
ED50 (Mus musculus [12]): 6 mg/kg

Cl.Cl.N=C(Cc1ccc2ccccc2c1Cl)NCCCN1CCOCC1
ED50 (Mus musculus [5]): 3.2 mg/kg

COc1ccc2cc(CC(=N)N3CCC(c4ccccc4)CC3)ccc2c1
ED50 (Mus musculus [9]): inactive

Cl.N=C(Cc1ccc2ccccc2c1Cl)N1CCC(Cc2ccccc2)CC1
ED50 (Mus musculus [2]): 19.6 mg/kg

Cl.N=C(Cc1ccc2ccccc2c1Cl)N1CCCC1
ED50 (Mus musculus [2]): 2.9 mg/kg

CN(C)CCCN1c2ccccc2CCc2ccccc21 [IMIPRAMINE]
ED50 (Mus musculus [20]): 23 mg/kg
ED50 (Mus musculus [10]): 13 mg/kg
ED50 (Mus musculus [14]): 14 mg/kg
ED50 (Mus musculus [12]): 0.7 mg/kg

C/N=C(/COc1ccc(Cl)cc1Cl)NC.Cl
ED50 (Mus musculus [10]): 7.5 mg/kg

CNC(=N)Cc1ccc2ccccc2c1.Cc1ccc(S(=O)(=O)O)cc1.Cl
ED50 (Mus musculus [5]): 22.5 mg/kg

C/N=C(/Cc1ccc2cc(O)ccc2c1)NC.Cl
ED50 (Mus musculus [14]): 23.7 mg/kg

Cc1ccc(C/N=C(/N)Cc2ccc3ccccc3c2)c(C)c1
ED50 (Mus musculus [21]): inactive

C/N=C(/Cc1ccc2ccccc2c1)NC.Cl [NAPACTADINE HYDROCHLORIDE]
ED50 (Mus musculus [20]): 12.6 mg/kg
ED50 (Mus musculus [10]): 12.6 mg/kg
selectivity ratio [16]: 34
LD50 [17]: 68.1 mg/kg
selectivity ratio [18]: 5
LD50 [19]: 584 mg/kg
ED50 (Mus musculus [5]): 17.1 mg/kg
ED50 (Mus musculus [12]): 0.8 mg/kg

C/N=C(/Cc1ccc([N+](=O)[O-])cc1)NC.Cl
ED50 (Mus musculus [22]): inactive
ED50 (Mus musculus [10]): 3.2 mg/kg
selectivity ratio [16]: 213
LD50 [17]: 215 mg/kg
selectivity ratio [18]: 67
LD50 [19]: 681 mg/kg
ED50 (Mus musculus [14]): 3.2 mg/kg
ED50 (Mus musculus [12]): 20 mg/kg

COc1ccccc1N1CCN(C(=N)Cc2ccc3ccccc3c2)CC1
ED50 (Mus musculus [9]): inactive

C/N=C(/Cc1ccc2ccccc2c1O)NC.Cl
ED50 (Mus musculus [14]): 26.1 mg/kg

CC/N=C(/Cc1ccc2cc(C)ccc2c1)NCC
ED50 (Mus musculus [3]): inactive

CC1CN(C(=N)Cc2ccc3ccccc3c2)CC(C)O1.Cl (stereo unspecified)
ED50 (Mus musculus [14]): 28.7 mg/kg

From ChEMBL document CHEMBL1122853, “New bicyclic antidepressant agent. Synthesis and activity of napactadine and related compounds” (J Med Chem, 1985)
